The source of these data is ChEMBL document CHEMBL1770134, “Synthesis and in vitro activity of novel 1,2,4-triazolo[4,3-a]pyrimidine oxazolidinone antibacterial agents” (Bioorg Med Chem Lett, 2011).

The test system of data set [1] is Staphylococcus epidermidis. The data set can be described thus: Antibacterial activity Staphylococcus epidermidis ATCC 12228. It counts as functional.
In the next data set the test system is Escherichia coli. Description: Antibacterial activity against Escherichia coli ATCC 25922. It counts as functional.
For data set [2], the system named is Enterococcus faecalis. The data set can be described thus: Antibacterial activity against Enterococcus faecalis ATCC 29212. It is filed as functional.
Data set [3] has as its system Staphylococcus aureus. Description: Antibacterial activity against methicillin-resistant Staphylococcus aureus ATCC 43300. It counts as functional. Summed up: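 MIC determined following CLSI guideline M07-A8 (2009) for dilution susceptibility testing of aerobically growing bacteria.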
The test system of data set [4] is Staphylococcus aureus. The data set can be described thus: Antibacterial activity against Staphylococcus aureus ATCC 25923. It is filed as functional.
For data set [5], the system named is Enterococcus faecalis. Description: Ratio of MIC for Linezolid to compound for Enterococcus faecalis ATCC 29212. It is filed as functional.
Data set [6] relates to Staphylococcus aureus. Description: Ratio of MIC for Linezolid to compound for Staphylococcus aureus ATCC 25923. It counts as functional.
Data set [7] relates to Staphylococcus epidermidis. The data set can be described thus: Ratio of MIC for Linezolid to compound for Staphylococcus epidermidis ATCC 12228. It counts as functional.
A further data set concerns the target T1, CYP1A2 (Homo sapiens, UniProt P05177).
T1 sequence (P05177 whole entry): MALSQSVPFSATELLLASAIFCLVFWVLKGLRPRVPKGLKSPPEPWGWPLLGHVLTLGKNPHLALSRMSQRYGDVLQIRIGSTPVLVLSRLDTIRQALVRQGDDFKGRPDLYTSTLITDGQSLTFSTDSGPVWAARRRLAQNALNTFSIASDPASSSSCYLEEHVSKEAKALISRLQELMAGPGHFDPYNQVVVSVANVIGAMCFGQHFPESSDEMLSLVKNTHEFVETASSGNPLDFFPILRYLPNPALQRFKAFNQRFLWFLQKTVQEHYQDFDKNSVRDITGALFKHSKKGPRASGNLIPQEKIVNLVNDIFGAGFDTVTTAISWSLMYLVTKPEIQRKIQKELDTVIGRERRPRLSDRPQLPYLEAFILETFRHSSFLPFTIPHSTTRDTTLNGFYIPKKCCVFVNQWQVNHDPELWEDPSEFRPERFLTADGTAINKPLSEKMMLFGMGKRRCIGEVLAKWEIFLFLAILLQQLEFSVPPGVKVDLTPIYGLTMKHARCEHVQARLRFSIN
Description: Inhibition of CYP1A2 at 10 uM. It counts as ADME. Summed up: (§1)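 Recombinant CYP isoforms each incubated with its own fluorogenic substrate, which is turned into a fluorescent product; fluorescence read on a plate reader. Inhibition taken as concentration-dependent reduction of that fluorescence, with standard inhibitors, buffers and stop reagents from a commercial kit.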

Another data set concerns the target CYP2C9 (Homo sapiens, UniProt P11712). Description: Inhibition of CYP2C9 at 10 uM. It counts as ADME. In outline:
as §1

The target of the next data set is CYP2C19 (Homo sapiens, UniProt P33261). Description: Inhibition of CYP2C19 at 10 uM. It counts as ADME. Summed up: as §1
Sequence of CYP2C19 (P33261 whole entry): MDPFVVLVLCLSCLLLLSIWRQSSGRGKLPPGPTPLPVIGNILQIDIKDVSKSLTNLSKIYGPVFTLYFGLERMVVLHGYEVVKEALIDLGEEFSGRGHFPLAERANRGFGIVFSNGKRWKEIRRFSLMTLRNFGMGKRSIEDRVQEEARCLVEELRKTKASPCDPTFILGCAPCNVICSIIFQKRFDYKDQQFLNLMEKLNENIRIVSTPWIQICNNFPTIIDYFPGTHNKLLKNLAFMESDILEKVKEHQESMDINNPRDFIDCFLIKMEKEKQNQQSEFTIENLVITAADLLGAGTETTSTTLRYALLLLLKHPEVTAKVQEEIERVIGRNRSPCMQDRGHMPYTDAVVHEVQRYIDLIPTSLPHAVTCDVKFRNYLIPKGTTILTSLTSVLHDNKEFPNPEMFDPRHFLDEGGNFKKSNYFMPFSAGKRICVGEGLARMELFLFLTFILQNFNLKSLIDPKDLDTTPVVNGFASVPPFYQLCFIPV
The next data set addresses CYP2D6 (Homo sapiens, UniProt P10635). Description: Inhibition of CYP2D6 at 10 uM. It counts as ADME. Summed up:
as §1

The next data set deals with CYP3A4 (Homo sapiens, UniProt P08684). The data set can be described thus: Inhibition of CYP3A4 at 10 uM. It counts as ADME. Summed up:
as §1

The subject of another data set is Liver. Description: Metabolic stability in human liver microsomes assessed per gram of liver. It counts as ADME, Microsome. Background: Liver microsomes are vesicles of endoplasmic reticulum, rich in cytochrome P450 enzymes.

In brackets after ≈: the same amount, converted by molar mass. Bounds are passed on as bounds.

Sequence of CYP2D6 (P10635 whole entry): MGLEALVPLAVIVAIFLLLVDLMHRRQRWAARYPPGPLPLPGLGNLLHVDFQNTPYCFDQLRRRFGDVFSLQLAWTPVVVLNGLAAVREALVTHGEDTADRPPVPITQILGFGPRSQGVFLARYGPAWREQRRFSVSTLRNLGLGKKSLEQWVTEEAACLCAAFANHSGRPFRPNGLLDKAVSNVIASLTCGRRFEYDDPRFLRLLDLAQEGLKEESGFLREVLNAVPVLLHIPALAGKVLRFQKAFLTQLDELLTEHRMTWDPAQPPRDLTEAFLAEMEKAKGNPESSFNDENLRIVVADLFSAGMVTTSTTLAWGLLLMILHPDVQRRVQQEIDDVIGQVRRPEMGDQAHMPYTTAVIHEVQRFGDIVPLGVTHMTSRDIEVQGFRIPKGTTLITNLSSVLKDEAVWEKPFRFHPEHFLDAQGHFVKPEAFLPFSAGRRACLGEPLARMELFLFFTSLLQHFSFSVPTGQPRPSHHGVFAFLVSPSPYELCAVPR
Sequence of CYP3A4 (P08684 whole entry): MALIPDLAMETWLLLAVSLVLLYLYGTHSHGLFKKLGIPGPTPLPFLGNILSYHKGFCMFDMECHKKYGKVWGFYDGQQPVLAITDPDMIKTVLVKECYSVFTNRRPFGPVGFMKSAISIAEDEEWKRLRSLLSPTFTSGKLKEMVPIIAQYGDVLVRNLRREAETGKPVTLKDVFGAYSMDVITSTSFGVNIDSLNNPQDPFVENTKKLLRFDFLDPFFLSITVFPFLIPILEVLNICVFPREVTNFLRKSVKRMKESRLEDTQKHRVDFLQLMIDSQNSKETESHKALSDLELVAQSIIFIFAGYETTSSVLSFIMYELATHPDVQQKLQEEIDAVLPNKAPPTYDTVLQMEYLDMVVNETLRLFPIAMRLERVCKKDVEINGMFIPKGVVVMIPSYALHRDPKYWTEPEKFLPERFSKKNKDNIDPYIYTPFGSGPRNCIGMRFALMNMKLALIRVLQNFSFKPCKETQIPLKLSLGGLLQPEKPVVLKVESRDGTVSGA
Sequence of CYP2C9 (P11712 whole entry): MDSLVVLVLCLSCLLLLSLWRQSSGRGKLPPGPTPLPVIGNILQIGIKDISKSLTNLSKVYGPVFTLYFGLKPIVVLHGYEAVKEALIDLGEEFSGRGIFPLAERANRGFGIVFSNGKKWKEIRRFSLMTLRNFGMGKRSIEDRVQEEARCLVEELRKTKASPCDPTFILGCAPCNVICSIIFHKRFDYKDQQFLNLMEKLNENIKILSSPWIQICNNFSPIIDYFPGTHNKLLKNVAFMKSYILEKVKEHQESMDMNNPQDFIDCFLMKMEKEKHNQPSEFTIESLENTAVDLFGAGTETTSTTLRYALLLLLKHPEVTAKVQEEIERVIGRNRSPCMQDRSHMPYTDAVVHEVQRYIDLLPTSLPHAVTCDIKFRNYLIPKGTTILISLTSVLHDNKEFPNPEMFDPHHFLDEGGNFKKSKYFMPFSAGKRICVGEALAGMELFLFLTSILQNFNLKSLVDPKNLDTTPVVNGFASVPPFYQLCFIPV

For orientation: MIC means the smallest concentration in the dilution series that meets the test's criterion for growth inhibition. The low end stands for greater potency, the high end for weaker potency. On to `CC(=O)NC[C@H]1CN(c2ccc(-c3nnc4ncccn34)cc2)C(=O)O1`, for which the MIC in data set [1] was 8 µg/mL (≈ 22.7 µM); in the data set on Escherichia coli it was greater than 16 µg/mL; with Enterococcus faecalis [2] it was 16 µg/mL (≈ 45.4 µM); against Staphylococcus aureus [3], 16 µg/mL (≈ 45.4 µM); against Staphylococcus aureus [4], 16 µg/mL (≈ 45.4 µM).

On to `CC(C)C(=O)NC[C@H]1CN(c2ccc(-c3nnc4ncccn34)cc2)C(=O)O1`, for which the minimal inhibitory concentration (MIC) is greater than 16 µg/mL in data set [1]; greater than 16 µg/mL in the data set on Escherichia coli; greater than 16 µg/mL with Enterococcus faecalis [2]; 16 µg/mL (≈ 42.1 µM) in the data set with Staphylococcus aureus [3]; greater than 16 µg/mL with Staphylococcus aureus [4].

With `CCCCNC(=O)NC[C@H]1CN(c2ccc(-c3nnc4ncccn34)cc2)C(=O)O1`, the minimum inhibitory concentration (MIC) (in data set [1]; in the data set on Escherichia coli; against Enterococcus faecalis [2]; in the data set with Staphylococcus aureus [3]; in the data set on Staphylococcus aureus [4]) was greater than 16 µg/mL in each case.

As to `CCCCNC(=S)NC[C@H]1CN(c2ccc(-c3nnc4ncccn34)cc2)C(=O)O1`, the minimal inhibitory concentration (MIC) in data set [1] is 8 µg/mL (≈ 18.8 µM); against Escherichia coli it was greater than 16 µg/mL; against Enterococcus faecalis [2], 16 µg/mL (≈ 37.6 µM); in the data set on Staphylococcus aureus [3], 8 µg/mL (≈ 18.8 µM); against Staphylococcus aureus [4], 16 µg/mL (≈ 37.6 µM).

With `CCC(=O)NC[C@H]1CN(c2ccc(-c3nnc4ncccn34)cc2)C(=O)O1`, the MIC in [1] is 16 µg/mL (≈ 43.7 µM); in the data set on Escherichia coli, greater than 16 µg/mL; against Enterococcus faecalis [2], 16 µg/mL (≈ 43.7 µM); with Staphylococcus aureus [3], 16 µg/mL (≈ 43.7 µM); in the data set on Staphylococcus aureus [4] it was 16 µg/mL (≈ 43.7 µM).

Turning to `COCCNC(=S)NC[C@H]1CN(c2ccc(-c3nnc4ncccn34)cc2)C(=O)O1`, the MIC in data set [1] was 8 µg/mL (≈ 18.7 µM); against Escherichia coli, greater than 16 µg/mL; with Enterococcus faecalis [2] it was greater than 16 µg/mL; against Staphylococcus aureus [3], 16 µg/mL (≈ 37.4 µM); in the data set on Staphylococcus aureus [4], greater than 16 µg/mL.

Regarding `CC(=O)NC[C@H]1CN(c2ccc(N3CCOCC3)c(F)c2)C(=O)O1` [LINEZOLID], the MIC in data set [1] was 1 µg/mL (≈ 2.96 µM); in the data set on Escherichia coli, greater than 16 µg/mL.

With `CCCCC(=O)NC[C@H]1CN(c2ccc(-c3nnc4ncccn34)cc2)C(=O)O1`, the MIC in [1] is 16 µg/mL (≈ 40.6 µM); against Escherichia coli, greater than 16 µg/mL; in the data set with Enterococcus faecalis [2], greater than 16 µg/mL; against Staphylococcus aureus [3] it was 16 µg/mL (≈ 40.6 µM); against Staphylococcus aureus [4], greater than 16 µg/mL.

`CC(C)NC(=S)NC[C@H]1CN(c2ccc(-c3nnc4ncccn34)cc2)C(=O)O1`: the MIC was 16 µg/mL (≈ 38.9 µM) in data set [1]; greater than 16 µg/mL in the data set with Escherichia coli; greater than 16 µg/mL in the data set with Enterococcus faecalis [2]; 16 µg/mL (≈ 38.9 µM) with Staphylococcus aureus [3]; 16 µg/mL (≈ 38.9 µM) with Staphylococcus aureus [4].

Broadly, the inhibition is the drop in the measured response relative to a control, in per cent. Read a low inhibition as little suppression. In the case of `CC(=S)NC[C@H]1CN(c2ccc(-c3nnc4ncccn34)cc2)C(=O)O1`, the MIC in data set [1] is 0.5 µg/mL (≈ 1.36 µM); against Escherichia coli, greater than 16 µg/mL; against Enterococcus faecalis [2] it was 1 µg/mL (≈ 2.71 µM); against Staphylococcus aureus [3], 0.5 µg/mL (≈ 1.36 µM); in the data set with Staphylococcus aureus [4], 1 µg/mL (≈ 2.71 µM). For the same compound, the Ratio (in the data set on Enterococcus faecalis [5]; in the data set on Staphylococcus aureus [6]; in data set [7]) was 2 in each case. Besides, the inhibition at 10 µM at CYP1A2 came out at 0%; at CYP2C9, 15%; against CYP2C19, 30%; at CYP2D6, 13%; against CYP3A4, 28%. In addition, the Stability with Liver amounted to 0.3 mL/min/g.

As for `CC(C)NC(=O)NC[C@H]1CN(c2ccc(-c3nnc4ncccn34)cc2)C(=O)O1`, the minimum inhibitory concentration (MIC) (in data set [1]; in the data set with Escherichia coli; against Enterococcus faecalis [2]; in the data set on Staphylococcus aureus [3]; with Staphylococcus aureus [4]) was greater than 16 µg/mL in each case.

In the case of `CC(C)(C)NC(=O)NC[C@H]1CN(c2ccc(-c3nnc4ncccn34)cc2)C(=O)O1`, the minimum inhibitory concentration (MIC) (in data set [1]; with Escherichia coli; in the data set on Enterococcus faecalis [2]; in the data set on Staphylococcus aureus [3]; with Staphylococcus aureus [4]) was greater than 16 µg/mL throughout.

On to `O=C(NC[C@H]1CN(c2ccc(-c3nnc4ncccn34)cc2)C(=O)O1)Oc1ccccc1`, for which the MIC (in data set [1]; with Escherichia coli; in the data set on Enterococcus faecalis [2]; with Staphylococcus aureus [3]; with Staphylococcus aureus [4]) was greater than 16 µg/mL throughout.

Take `CCCC(=O)NC[C@H]1CN(c2ccc(-c3nnc4ncccn34)cc2)C(=O)O1`: the minimum inhibitory concentration (MIC) in [1] was 16 µg/mL (≈ 42.1 µM); against Escherichia coli it was greater than 16 µg/mL; in the data set on Enterococcus faecalis [2], greater than 16 µg/mL; against Staphylococcus aureus [3] it was 16 µg/mL (≈ 42.1 µM); against Staphylococcus aureus [4], greater than 16 µg/mL.

Consider `COC(=O)NC[C@H]1CN(c2ccc(-c3nnc4ncccn34)cc2)C(=O)O1`, for which the MIC in [1] is 16 µg/mL (≈ 43.4 µM); against Escherichia coli, greater than 16 µg/mL; with Enterococcus faecalis [2], greater than 16 µg/mL; in the data set with Staphylococcus aureus [3], 16 µg/mL (≈ 43.4 µM); with Staphylococcus aureus [4] it was 16 µg/mL (≈ 43.4 µM).

Consider `O=C(CCl)NC[C@H]1CN(c2ccc(-c3nnc4ncccn34)cc2)C(=O)O1`, for which the minimal inhibitory concentration (MIC) in data set [1] is 4 µg/mL (≈ 10.3 µM); against Escherichia coli it was greater than 16 µg/mL; against Enterococcus faecalis [2], 16 µg/mL (≈ 41.4 µM); in the data set with Staphylococcus aureus [3] it was 4 µg/mL (≈ 10.3 µM); against Staphylococcus aureus [4], 4 µg/mL (≈ 10.3 µM).

Turning to `O=C(NC[C@H]1CN(c2ccc(-c3nnc4ncccn34)cc2)C(=O)O1)C1CCC1`, the minimal inhibitory concentration (MIC) in data set [1] was 16 µg/mL (≈ 40.8 µM); in the data set on Escherichia coli, greater than 16 µg/mL; with Enterococcus faecalis [2], greater than 16 µg/mL; against Staphylococcus aureus [3], 16 µg/mL (≈ 40.8 µM); with Staphylococcus aureus [4], greater than 16 µg/mL.

Take `O=C(NC[C@H]1CN(c2ccc(-c3nnc4ncccn34)cc2)C(=O)O1)C(Cl)Cl`: the minimal inhibitory concentration (MIC) was 4 µg/mL (≈ 9.5 µM) in [1]; greater than 16 µg/mL in the data set on Escherichia coli; 8 µg/mL (≈ 19 µM) against Enterococcus faecalis [2]; 8 µg/mL (≈ 19 µM) in the data set with Staphylococcus aureus [3]; 4 µg/mL (≈ 9.5 µM) in the data set with Staphylococcus aureus [4].

For `CC(C)CC(=O)NC[C@H]1CN(c2ccc(-c3nnc4ncccn34)cc2)C(=O)O1`, the minimal inhibitory concentration (MIC) was 16 µg/mL (≈ 40.6 µM) in data set [1]; greater than 16 µg/mL against Escherichia coli; greater than 16 µg/mL in the data set on Enterococcus faecalis [2]; 16 µg/mL (≈ 40.6 µM) against Staphylococcus aureus [3]; greater than 16 µg/mL with Staphylococcus aureus [4].

In the case of `O=C(NC[C@H]1CN(c2ccc(-c3nnc4ncccn34)cc2)C(=O)O1)C1CC1`, the minimal inhibitory concentration (MIC) was 8 µg/mL (≈ 21.1 µM) in data set [1]; greater than 16 µg/mL with Escherichia coli; 16 µg/mL (≈ 42.3 µM) against Enterococcus faecalis [2]; 8 µg/mL (≈ 21.1 µM) with Staphylococcus aureus [3]; 16 µg/mL (≈ 42.3 µM) in the data set on Staphylococcus aureus [4].

`O=C(NC[C@H]1CN(c2ccc(-c3nnc4ncccn34)cc2)C(=O)O1)c1ccccc1`: the minimum inhibitory concentration (MIC) (in data set [1]; with Escherichia coli; with Enterococcus faecalis [2]; with Staphylococcus aureus [3]; with Staphylococcus aureus [4]) was greater than 16 µg/mL each time.

Turning to `CCC(=S)NC[C@H]1CN(c2ccc(-c3nnc4ncccn34)cc2)C(=O)O1`, the MIC in data set [1] was 2 µg/mL (≈ 5.23 µM); with Escherichia coli it was greater than 16 µg/mL; against Enterococcus faecalis [2] it was 4 µg/mL (≈ 10.5 µM); in the data set on Staphylococcus aureus [3], 2 µg/mL (≈ 5.23 µM); with Staphylococcus aureus [4], 4 µg/mL (≈ 10.5 µM).

`CCOC(=O)NC[C@H]1CN(c2ccc(-c3nnc4ncccn34)cc2)C(=O)O1`: the minimal inhibitory concentration (MIC) is greater than 16 µg/mL in data set [1]; greater than 16 µg/mL against Escherichia coli; greater than 16 µg/mL in the data set on Enterococcus faecalis [2]; 16 µg/mL (≈ 41.8 µM) against Staphylococcus aureus [3]; 16 µg/mL (≈ 41.8 µM) with Staphylococcus aureus [4].
